Source: ChEMBL document CHEMBL1147738, “Potent and selective mitogen-activated protein kinase kinase (MEK) 1,2 inhibitors. 1. 4-(4-bromo-2-fluorophenylamino)-1- methylpyridin-2(1H)-ones” (J Med Chem, 2006)

How the values were obtained:
[1] = biological target: Mitogen-activated protein kinase 14 (Homo sapiens) (UniProt Q16539); test: Inhibition of SAPK2a/p38 at 10 uM
Method in brief: (§1)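 Kinase panel run at Upstate (Dundee). Each compound was tested at 10 µM against each enzyme and reported as % inhibition.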

Malme-3M = test: Inhibition of cellular viability of Malme-3M cells; format: functional, Homo sapiens
[2] = Clearance in presence of human hepatocytes; format: ADME, cell-based, Liver, Hepatocyte
Method in brief: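 Human hepatocytes (fresh or cryopreserved) diluted to 2 x 10⁶ viable cells/mL in supplemented Krebs-Henseleit buffer pH 7.3, mixed 1:1 with 2 µM compound working solution. Incubated at 37 °C, 5% CO₂, duplicates, one plate per timepoint. Quenched with labetalol internal standard and centrifuged; compound remaining measured by LC-MS/MS (ESI+, MRM).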

[3] = Clearance in rat; format: ADME, organism-based; conditions: Sprague-Dawley, in vivo
Method in brief: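 Male Sprague Dawley rats (6-10 weeks) received IV 1 mg/kg (10% DMSO/90% saline) and PO 10 mg/kg (1% CMC/0.5% Tween 80). Serial tail-vein plasma was taken up to 24 h (IV) or 72 h (PO) and analysed by LC/MS/MS (9 ng/mL to 20 µg/mL). Parameters were calculated non-compartmentally.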

Rattus norvegicus [4] = test: AUC in rat at 1 mg/kg, iv; format: ADME, organism-based, Sprague-Dawley, Plasma; parameters: dose 1 mg/kg, route intravenous; conditions: in vivo
Method in brief: (§2)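 Male Sprague Dawley rats (6-10 weeks), fed ad lib, dosed IV at 1 mg/kg (1 mg/mL in 10% DMSO/90% normal saline, 1 mL/kg). Tail-vein EDTA blood sampled 1, 5, 15, 30 min and 1, 2, 4, 8, 12, 24 h. Plasma analysed by LC/MS/MS after methanol protein precipitation, range 9 ng/mL to 20 µg/mL. Parameters derived by non-compartmental analysis.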

Rattus norvegicus [5] = test: AUC in rat at 10 mg/kg, po; format: ADME, organism-based, Sprague-Dawley, Plasma; parameters: dose 10 mg/kg, route oral; conditions: in vivo
Method in brief: (§3)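 Male Sprague Dawley rats (6-10 weeks) were given 10 mg/kg by oral gavage (2 mg/mL in 1% CMC/0.5% Tween 80, 5 mL/kg). Tail-vein EDTA blood was drawn at 15 and 30 min and 1, 2, 4, 8, 12, 24, 48, 72 h. Plasma was quantified by LC/MS/MS after methanol precipitation. Parameters came from non-compartmental analysis.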

[6] = Half life in rat at 1 mg/kg, iv; format: ADME, organism-based; parameters: dose 1 mg/kg, route intravenous; conditions: Sprague-Dawley, in vivo; method in brief: as §2
[7] = Half life in rat at 10 mg/kg, po; format: ADME, organism-based; parameters: dose 10 mg/kg, route oral; conditions: Sprague-Dawley, in vivo; method in brief: as §3
HT-29 = test: Inhibition of ERK phosphorylation in HT29 tumor bearing NCr-nu/nu mice after 4 hrs at 10 mg/kg, po; format: functional; conditions: Mus musculus, HT-29, 4 h
[8] = biological target: AMP-activated protein kinase, AMPK (Homo sapiens) (UniProt P54646+O43741+P54619+Q9UGJ0+Q9Y478+Q13131+Q9UGI9); test: Inhibition of AMPK at 10 uM; format: protein-complex assay; method in brief: as §1
[9] = biological target: T1, Serine/threonine-protein kinase Chk1 (Homo sapiens) (UniProt O14757); test: Inhibition of CHK1 at 10 uM; method in brief: as §1
T1 sequence (whole entry): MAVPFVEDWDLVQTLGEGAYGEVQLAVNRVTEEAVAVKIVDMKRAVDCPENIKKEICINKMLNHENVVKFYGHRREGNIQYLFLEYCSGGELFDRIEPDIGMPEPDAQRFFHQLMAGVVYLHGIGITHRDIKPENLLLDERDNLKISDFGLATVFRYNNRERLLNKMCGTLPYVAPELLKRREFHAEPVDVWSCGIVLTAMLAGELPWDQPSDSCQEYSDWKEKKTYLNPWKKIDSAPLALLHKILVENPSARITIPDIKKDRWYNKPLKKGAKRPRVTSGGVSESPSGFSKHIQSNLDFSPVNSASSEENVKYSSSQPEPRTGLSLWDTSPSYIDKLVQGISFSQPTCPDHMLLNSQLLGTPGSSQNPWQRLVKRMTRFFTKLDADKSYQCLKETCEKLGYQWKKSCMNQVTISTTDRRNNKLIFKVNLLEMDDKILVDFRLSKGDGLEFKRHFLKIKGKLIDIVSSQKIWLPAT

[10] = biological target: Casein kinase II (Homo sapiens) (UniProt P67870+P68400+P19784); test: Inhibition of CK2 at 10 uM; format: protein-complex assay; method in brief: as §1
[11] = biological target: Cyclin-dependent kinase 2/cyclin A (Homo sapiens) (UniProt P24941+P20248+P78396); test: Inhibition of CDK2/cyclin A at 10 uM; format: protein-complex assay; method in brief: as §1
[12] = biological target: Dual specificity tyrosine-phosphorylation-regulated kinase 1A (Homo sapiens) (UniProt Q13627); test: Inhibition of DYRK1a at 10 uM; method in brief: as §1
[13] = biological target: MAP kinase-activated protein kinase 2 (Homo sapiens) (UniProt P49137); test: Inhibition of MAPKAP-K2 at 10 uM; method in brief: as §1
Sequence of MAP kinase-activated protein kinase 2 (Homo sapiens) (P49137 whole entry, looked up): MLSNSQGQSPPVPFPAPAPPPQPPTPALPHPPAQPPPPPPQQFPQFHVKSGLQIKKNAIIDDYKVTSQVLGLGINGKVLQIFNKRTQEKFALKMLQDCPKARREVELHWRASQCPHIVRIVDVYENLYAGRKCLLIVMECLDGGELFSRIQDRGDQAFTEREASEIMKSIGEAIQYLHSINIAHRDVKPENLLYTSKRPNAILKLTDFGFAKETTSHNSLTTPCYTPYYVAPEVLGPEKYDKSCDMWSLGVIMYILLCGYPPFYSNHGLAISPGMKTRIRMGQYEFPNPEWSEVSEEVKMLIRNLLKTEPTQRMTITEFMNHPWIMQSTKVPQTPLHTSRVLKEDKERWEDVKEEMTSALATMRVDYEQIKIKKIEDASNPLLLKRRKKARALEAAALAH

[14] = biological target: Ribosomal protein S6 kinase alpha-5 (Homo sapiens) (UniProt O75582); test: Inhibition of MSK1 at 10 uM; method in brief: as §1
Sequence of Ribosomal protein S6 kinase alpha-5 (Homo sapiens) (O75582 whole entry, looked up): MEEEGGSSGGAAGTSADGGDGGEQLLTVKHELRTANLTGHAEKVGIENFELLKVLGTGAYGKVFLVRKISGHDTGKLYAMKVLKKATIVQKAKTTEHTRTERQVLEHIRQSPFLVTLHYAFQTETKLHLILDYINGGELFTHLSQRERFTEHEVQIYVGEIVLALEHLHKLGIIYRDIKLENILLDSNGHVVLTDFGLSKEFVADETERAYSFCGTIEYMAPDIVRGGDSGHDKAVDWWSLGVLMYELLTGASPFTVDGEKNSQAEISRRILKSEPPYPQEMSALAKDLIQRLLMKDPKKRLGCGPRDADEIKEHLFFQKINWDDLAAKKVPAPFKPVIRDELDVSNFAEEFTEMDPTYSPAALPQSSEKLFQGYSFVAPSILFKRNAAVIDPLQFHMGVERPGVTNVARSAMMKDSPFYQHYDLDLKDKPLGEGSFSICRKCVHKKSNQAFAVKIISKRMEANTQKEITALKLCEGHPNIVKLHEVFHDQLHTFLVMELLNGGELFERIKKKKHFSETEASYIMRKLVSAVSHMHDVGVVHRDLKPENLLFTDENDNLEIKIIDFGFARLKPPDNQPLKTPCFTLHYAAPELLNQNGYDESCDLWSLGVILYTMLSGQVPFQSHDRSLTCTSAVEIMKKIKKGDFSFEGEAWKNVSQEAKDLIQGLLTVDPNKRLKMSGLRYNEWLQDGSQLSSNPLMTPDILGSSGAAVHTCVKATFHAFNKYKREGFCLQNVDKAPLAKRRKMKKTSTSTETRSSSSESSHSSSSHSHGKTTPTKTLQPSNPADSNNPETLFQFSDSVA

[15] = biological target: T2, MAP kinase-activated protein kinase 5 (Homo sapiens) (UniProt Q8IW41); test: Inhibition of PRAK at 10 uM; method in brief: as §1
T2 sequence (whole entry): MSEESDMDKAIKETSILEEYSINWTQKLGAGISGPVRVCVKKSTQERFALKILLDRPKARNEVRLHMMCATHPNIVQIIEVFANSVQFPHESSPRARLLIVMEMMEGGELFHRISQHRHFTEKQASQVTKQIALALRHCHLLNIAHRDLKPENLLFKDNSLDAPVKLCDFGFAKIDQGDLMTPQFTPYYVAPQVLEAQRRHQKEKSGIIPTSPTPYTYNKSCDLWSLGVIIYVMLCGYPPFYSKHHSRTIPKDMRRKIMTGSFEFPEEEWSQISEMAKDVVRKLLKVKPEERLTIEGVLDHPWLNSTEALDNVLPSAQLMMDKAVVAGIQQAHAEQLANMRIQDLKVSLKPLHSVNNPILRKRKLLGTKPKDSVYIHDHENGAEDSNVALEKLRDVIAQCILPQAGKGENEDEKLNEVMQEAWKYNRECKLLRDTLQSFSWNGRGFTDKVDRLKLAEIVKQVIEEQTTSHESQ

[16] = biological target: cAMP-dependent protein kinase (PKA) (Homo sapiens) (UniProt P22694+P17612+P22612); test: Inhibition of PKA at 10 uM; format: protein assay; method in brief: as §1
[17] = biological target: T3, Lymphokine-activated killer T-cell-originated protein kinase (Homo sapiens) (UniProt Q96KB5); test: Inhibition of PBK at 10 uM; method in brief: as §1
T3 sequence (whole entry): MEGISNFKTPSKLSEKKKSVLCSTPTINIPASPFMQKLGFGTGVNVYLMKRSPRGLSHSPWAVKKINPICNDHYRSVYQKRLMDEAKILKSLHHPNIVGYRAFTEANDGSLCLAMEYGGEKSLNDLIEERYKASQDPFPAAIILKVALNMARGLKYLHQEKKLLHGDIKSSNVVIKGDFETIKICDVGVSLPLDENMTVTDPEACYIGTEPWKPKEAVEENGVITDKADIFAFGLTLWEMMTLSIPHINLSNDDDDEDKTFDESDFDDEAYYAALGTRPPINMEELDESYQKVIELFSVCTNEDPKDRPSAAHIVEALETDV

[18] = biological target: Protein kinase C alpha type (Homo sapiens) (UniProt P17252); test: Inhibition of PKCa at 10 uM; method in brief: as §1

Sequence of Mitogen-activated protein kinase 14 (Homo sapiens) (Q16539 whole entry): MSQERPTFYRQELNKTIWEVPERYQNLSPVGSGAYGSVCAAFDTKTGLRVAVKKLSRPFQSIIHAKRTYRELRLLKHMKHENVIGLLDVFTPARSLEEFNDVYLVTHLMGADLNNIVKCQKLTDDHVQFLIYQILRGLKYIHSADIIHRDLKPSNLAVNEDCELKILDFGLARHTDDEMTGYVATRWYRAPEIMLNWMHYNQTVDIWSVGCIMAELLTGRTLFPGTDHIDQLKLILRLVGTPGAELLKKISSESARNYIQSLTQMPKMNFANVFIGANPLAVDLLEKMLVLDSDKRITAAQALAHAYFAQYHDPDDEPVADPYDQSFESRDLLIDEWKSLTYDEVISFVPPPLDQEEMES

Structure (SMILES) | inhibition [1] [%] | Activity (Malme-3M) [nM] | CLhep predicted [2] [mL/min/kg] | clearance [3] [mL/min/kg] | AUC (Rattus norvegicus [4]) [ng·h/mL] | AUC (Rattus norvegicus [5]) [ng·h/mL] | half-life [6] [h] | half-life [7] [h] | inhibition in vivo at 10 mg/kg (HT-29) [%] | inhibition [8] [%] | inhibition [9] [%] | inhibition [10] [%] | inhibition [11] [%] | inhibition [12] [%] | inhibition [13] [%] | inhibition [14] [%] | inhibition [15] [%] | inhibition [16] [%] | inhibition [17] [%] | inhibition [18] [%]
CCONC(=O)c1cn(C)c(=O)c(C)c1Nc1ccc(Br)cc1F | -3 | 118 | 5 | 1.9 | 8900 | 75000 | 2.5 | 4.7 | > 80 | 2 | 8 | 4 | 20 | 15 | 14 | 5 | 18 | -1 | 3 | 7
CONC(=O)c1cn(C)c(=O)c(C)c1Nc1ccc(Br)cc1F | 3 | 265 | 5 | 1.5 | 11500 | 88300 | 3.5 | 4.7 | > 80 | -4 | -3 | -4 | 8 | 2 | 1 | 6 | 9 | -7 | -4 | 0
Cc1c(Nc2ccc(Br)cc2F)c(C(=O)NOCCO)cn(C)c1=O | 20 | 11 | 6 | 8 | 2260 | 12000 | 1.6 | 3 | > 80 | 19 | 11 | -1 | 9 | 10 | 8 | 2 | 16 | 15 | -8 | -3
